This sample holds only a part of the variants without activity.
B1: tRNA (parent)
chain: GUUCCGUUGGCGUAAUGGUAACGCGUCUCCCUCCUAAGGAGAAGACUGCGGGUUCGAGUCCCGUACGGAACG

Variants of: B1
Experiment: yeast fitness relative to wild type (ratio to wild type); higher = fitter; tRNA-Arg(CCU), competitive growth, 37 C, YPD
Method in brief: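 Genotype frequency changes were the basis for Darwinian fitness relative to wild type. The frequencies came from 100-nucleotide paired-end sequencing of gene amplicons from the start population and each end population of pooled yeast strains with tRNA-Arg(CCU) gene variants at the native locus. Competition ran in YPD at 37°C for 24 hours in six replicates, genotypes needed ≥ 100 starting reads, and estimates < 0.5 were set to 0.5.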

Variant	yeast fitness
C4A U53A	0.769
C4A U13A G50A	0.613
C4G A15U C33A G52C C55G	≤ 0.5
C4A C30G C31U C55A C61G G67A	≤ 0.5
C4A U16C G17A G56A C61U	≤ 0.5
C4A C33A A40U	0.522
C4A U32C U59G	≤ 0.5
C4A C24G G44C C62G	≤ 0.5
C4A U8G G41C A45G	0.703
C4A G23A A40C U53C	≤ 0.5
C4A C22G A40C G67A	0.61
C4A G10C A69C	≤ 0.5
C4G A21C G23C A36U	0.635
C4A C11G U19G	≤ 0.5
C4A C46A G67A	0.73
C4A G23A U35C G56A	≤ 0.5
C4A U8C G10A A42C	≤ 0.5
C4A U7A C46U	≤ 0.5
C4A U8C U47C	0.579
C4A C11U C22A G23C A40G	≤ 0.5
C4A C46G C60G	≤ 0.5

Variant	yeast fitness
C4A C22U C60U G67C	0.519
C4A G41A A45U G58U C60A	≤ 0.5
C4G A15U C33A G52C	0.707
C4A G25U A65C	≤ 0.5
C4A C61U	0.911
C4A C61G	0.71
C4A G18C A43C	≤ 0.5
C4A C33A	0.705
C4A C24G C33G G63C	≤ 0.5
C4A U7G G12C	0.549
C4A C5U U19A C66A	≤ 0.5
C4A U8A G18A C27U A45U	≤ 0.5
C4A U26G G44C G58A G68C	0.558
C4A C34G C61A	≤ 0.5
C4A U16C G17A G56C	≤ 0.5
C4A C49U C55A C66U	0.545
C4A C34G C46G G56A	≤ 0.5
C4A U53C G67C	0.537
C4A G17A G41A U47C G50C	≤ 0.5
C4G A15C C66U	0.539
C4A G10A A36U	≤ 0.5

Variant	yeast fitness
C4A C31A C33U	≤ 0.5
C4G A15G A43G A57C A65U	≤ 0.5
C4G A21C A43U	≤ 0.5
C4A C29U G67A	≤ 0.5
C4A C31G G39A G51C	≤ 0.5
C4A G17A C27G C55U	0.62
C4A G56A	0.88
C4A C24A G52C A57C U59A	0.57
C4A G23A C29U C34G G38C U54A A57C	0.602
C4A U54G A65U	≤ 0.5
C4G A20G C22G C33U A36C A40U	≤ 0.5
C4A G6A A65G	0.56
C4G A14C G25C A45U	≤ 0.5
C4A C29U C30G C49U	≤ 0.5
C4A U28G C31U A40C A57G	≤ 0.5
C4A U13A G63A	≤ 0.5
C4A C31A C33G U47A	≤ 0.5
C4A U26A U32G U53A C62A G68C	≤ 0.5
C4A G9A A45G	≤ 0.5
C4A C60G	0.61
C4A C60A	0.676

Variant	yeast fitness
C4G A20U C29U C49U	≤ 0.5
C4A G9C C11G A21C C55U C62U G67C	≤ 0.5
C4A G12A	0.666
C4A G9C C30A G39A G58A	≤ 0.5
C4A C11G G51C	≤ 0.5
C4A C30G C66A	≤ 0.5
C4A U8G A14U	0.524
C4A G10C C11U C27U A45U U59C C60G	≤ 0.5
C4A G9C C11G A45C	0.508
C4A C55A A69C A70U	≤ 0.5
C4A U35G	0.564
C4A C31G	0.758
C4A C30U A57G A65U	≤ 0.5
C4A G23C C31U A36C A43C G50C A70U	≤ 0.5
C4G A14G A37U G38A	≤ 0.5
C4G A15C A57U C61G	≤ 0.5
C4A C27G C29G G68U	≤ 0.5
C4A C11A U13C	0.605
C4A U16C G17A U59A	≤ 0.5
C4G A14U G23A G56C	≤ 0.5

Reference: the RNAGym collection of RNA variant scans (doi:10.1126/science.aae0568)
